Source: ChEMBL document CHEMBL3227955, “Studies on the mechanism of antiviral action of 1-(beta-D-ribofuranosyl)-1,2,4-triazole-3-carboxamide (ribavirin)” (J Med Chem, 1979)
pIC50: −log10 of the molar value. Activity calls are given as the source filed them. The calls are words filed in the database; no cut-off is given here.

Organism: Rattus norvegicus
Experiment: Activity at rat liver nucleoside kinase assessed as phosphorylation using [gamma-32P]-ATP after 10 to 20 mins
Method in brief: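 Rat liver nucleoside kinase was the 55–90% (NH4)2SO4 fraction of the 144000g supernatant, dialyzed. The medium was 50 mM Tris-HCl pH 8.0, 5 μM MgCl2 (so in the source), 25 mM KCl, 1 mM [γ-32P]ATP, and pyruvate kinase with 2 mM phosphoenolpyruvate. Incubation was 10 or 20 min at 37 °C, stopped by 1 min at 100 °C. Liberated Pi was precipitated with added 0.1 mM K2HPO4.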

Q: Which Activity does the source give for `CO[C@@H]1[C@H](O)[C@@H](CO)O[C@H]1n1cnc(C(N)=O)n1` here?
A: The Activity was “inactive”.

Q: For `OC[C@H]1O[C@@H](n2cncn2)[C@H](O)[C@@H]1O`, which Activity is on record?
A: The Activity was “inactive”.

Q: For `CO[C@H]1[C@@H](O)[C@H](n2cnc(C(N)=O)n2)O[C@@H]1CO`, which Activity is on record?
A: Its Activity is “inactive”.

Q: Which Activity does the source give for `O=C(O)c1ncn([C@@H]2O[C@H](CO)[C@@H](O)[C@H]2O)n1` here?
A: The Activity was “inactive”.

Q: With `NC(=O)c1ncn([C@@H]2O[C@H](CO)[C@@H](O)[C@H]2O)n1` as the compound, how does the Activity read?
A: Its Activity is “Active”.

Q: Which Activity does the source give for `Nc1ncnc2c1ncn2[C@@H]1O[C@H](CO)[C@@H](O)[C@H]1O` here?
A: Its Activity is “Active”.

Target: not listed separately
Experiment: Inhibition of rat spleen IMP dehydrogenase using NAD and IMP up to 1 hr
Type: tissue-based
Method in brief: (§1)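 Rat spleen IMP dehydrogenase was the 30–40% (NH4)2SO4 fraction, dialyzed, at 0.66 mg protein/mL. Buffer was 0.1 M phosphate pH 7.7 with 1 mM EDTA, 0.5 mM 2-mercaptoethanol and 0.2 mM each NAD and IMP, started with IMP. A340 change against a no-IMP blank was followed at 37 °C for up to 1 h. Activity was expressed relative to the no-inhibitor rate.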

Q: With `NC(=O)c1ncn([C@@H]2O[C@H](COP(=O)(O)O)[C@@H](O)[C@H]2O)n1` [RIBAVIRIN MONOPHOSPHATE] as the compound, how does the pIC50 read?
A: Its pIC50 is 5.70.

Q: With `O=C(O)c1ncn([C@@H]2O[C@H](COP(=O)(O)O)[C@@H](O)[C@H]2O)n1` as the compound, how does the pIC50 read?
A: Its pIC50 is 4.15.

Organism: Rattus norvegicus
Experiment: Inhibition of rat spleen IMP dehydrogenase using NAD and IMP at 200 uM up to 1 hr
Type: tissue-based
Method in brief: as §1

Q: With `O=P(O)(O)OC[C@H]1O[C@@H](n2cncn2)[C@H](O)[C@@H]1O` as the compound, how does the inhibition read?
A: Its inhibition is “inactive”.

Q: With `CO[C@H]1[C@@H](O)[C@H](n2cnc(C(N)=O)n2)O[C@@H]1COP(=O)(O)O` as the compound, how does the inhibition read?
A: Its inhibition is “inactive”.

Q: Which inhibition does the source give for `CO[C@@H]1[C@H](O)[C@@H](COP(=O)(O)O)O[C@H]1n1cnc(C(N)=O)n1` here?
A: The inhibition was “inactive”.
